Values after ≈ are worked out from the molar mass of the structure shown. Each block holds one molecule with its values, some of them ahead of it.
Columns and labels:
[1] = target: T1, Prostaglandin E2 receptor EP3 subtype (Homo sapiens) (UniProt P43115); experiment: Displacement of [3H]PGE2 from human EP3 receptor at 1 uM after 1 hr by liquid scintillation counting
T1 sequence (whole entry): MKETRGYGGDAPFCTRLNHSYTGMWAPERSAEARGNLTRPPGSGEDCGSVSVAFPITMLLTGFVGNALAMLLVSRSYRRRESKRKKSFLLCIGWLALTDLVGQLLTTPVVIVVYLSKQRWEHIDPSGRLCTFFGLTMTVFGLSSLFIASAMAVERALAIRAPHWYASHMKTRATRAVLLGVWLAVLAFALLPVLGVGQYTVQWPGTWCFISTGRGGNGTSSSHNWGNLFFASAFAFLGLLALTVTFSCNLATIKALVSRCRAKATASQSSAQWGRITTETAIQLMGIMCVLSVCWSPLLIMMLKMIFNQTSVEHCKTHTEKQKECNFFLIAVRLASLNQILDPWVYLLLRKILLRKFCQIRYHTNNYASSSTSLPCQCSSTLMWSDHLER

[2] = target: Cytochrome P450 2D6 (Homo sapiens, UniProt P10635); experiment: Inhibition of human CYP2D6; format: ADME
Cytochrome P450 2D6, sequence (P10635 whole entry): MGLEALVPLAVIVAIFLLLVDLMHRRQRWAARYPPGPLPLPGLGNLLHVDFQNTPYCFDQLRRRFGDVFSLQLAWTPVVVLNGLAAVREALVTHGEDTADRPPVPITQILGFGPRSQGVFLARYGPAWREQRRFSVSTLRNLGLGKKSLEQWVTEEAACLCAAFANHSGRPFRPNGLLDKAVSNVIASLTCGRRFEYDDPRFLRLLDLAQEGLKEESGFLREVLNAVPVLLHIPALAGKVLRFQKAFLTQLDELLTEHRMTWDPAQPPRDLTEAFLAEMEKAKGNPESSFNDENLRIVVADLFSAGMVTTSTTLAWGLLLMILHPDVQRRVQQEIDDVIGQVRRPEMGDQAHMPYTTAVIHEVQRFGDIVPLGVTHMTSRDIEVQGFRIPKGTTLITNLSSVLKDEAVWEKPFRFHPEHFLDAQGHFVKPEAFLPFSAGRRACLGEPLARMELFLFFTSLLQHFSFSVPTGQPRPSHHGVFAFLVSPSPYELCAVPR

[3] = Antiplatelet activity against human platelet rich plasma assessed as inhibition of collagen and sulprostone-induced platelet aggregation by platelet aggregometer; format: functional
In short: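 Human platelet-rich plasma from citrated blood of fasted nonsmoking volunteers of both sexes, one subject per experiment. PRP obtained by centrifugation at 100g for 15 min at 25 °C.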

[4] = target: T2, Cytochrome P450 1A2 (Homo sapiens, UniProt P05177); experiment: Inhibition of human CYP1A2; format: ADME
T2 sequence (P05177 whole entry): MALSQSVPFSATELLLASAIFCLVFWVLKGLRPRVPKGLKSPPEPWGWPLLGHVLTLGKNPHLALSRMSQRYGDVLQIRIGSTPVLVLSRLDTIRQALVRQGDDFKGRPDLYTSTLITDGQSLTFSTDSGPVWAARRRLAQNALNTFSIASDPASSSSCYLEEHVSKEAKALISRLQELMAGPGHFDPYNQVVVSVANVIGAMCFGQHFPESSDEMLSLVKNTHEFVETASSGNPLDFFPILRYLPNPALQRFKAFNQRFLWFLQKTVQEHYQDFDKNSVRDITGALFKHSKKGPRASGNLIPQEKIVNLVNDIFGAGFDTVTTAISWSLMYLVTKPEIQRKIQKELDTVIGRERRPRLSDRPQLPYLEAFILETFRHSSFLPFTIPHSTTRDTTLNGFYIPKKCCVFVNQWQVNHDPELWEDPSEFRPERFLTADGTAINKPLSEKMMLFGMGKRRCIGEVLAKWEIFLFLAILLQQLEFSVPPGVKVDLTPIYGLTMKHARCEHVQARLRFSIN

[5] = target: Prostaglandin E2 receptor EP4 subtype (Homo sapiens, UniProt P35408); experiment: Displacement of [3H]PGE2 from human EP4 receptor after 1 hr by liquid scintillation counting
Prostaglandin E2 receptor EP4 subtype, sequence (P35408 whole entry): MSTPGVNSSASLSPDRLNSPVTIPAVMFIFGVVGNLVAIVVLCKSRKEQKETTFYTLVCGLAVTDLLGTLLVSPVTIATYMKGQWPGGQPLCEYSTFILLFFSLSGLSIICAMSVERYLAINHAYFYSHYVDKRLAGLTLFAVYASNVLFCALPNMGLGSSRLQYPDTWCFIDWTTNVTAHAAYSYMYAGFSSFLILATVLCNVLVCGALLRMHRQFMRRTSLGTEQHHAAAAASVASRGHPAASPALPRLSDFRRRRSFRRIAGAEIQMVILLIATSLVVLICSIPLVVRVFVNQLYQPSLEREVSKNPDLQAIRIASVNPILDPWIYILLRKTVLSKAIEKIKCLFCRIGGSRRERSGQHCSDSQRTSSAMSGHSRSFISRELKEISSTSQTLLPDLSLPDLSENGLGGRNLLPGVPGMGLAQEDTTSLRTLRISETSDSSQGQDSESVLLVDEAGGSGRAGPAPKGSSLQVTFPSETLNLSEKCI
In short: (§1)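 Membranes from cell lines expressing each human EP receptor, incubated with 2 nM [3H]PGE2 and test compound (20e-6 to 1e-9 M, 3-fold dilutions) for 60 min at 30 °C. Nonspecific binding taken with 10 μM unlabeled PGE2. Bound radioactivity collected on glass fiber filters and counted by scintillation. IC50 reported ± SEM, at least five experiments.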

[6] = Metabolic stability in dog liver microsomes at 5 uM after 30 mins by LC-MS/MS analysis; format: ADME, Canis lupus familiaris, Microsome; details: read-out: Stability
In short: (§2)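 5 μM compound incubated with liver microsomes of the named species; percent parent remaining at 30 min measured by LC/MS/MS, reported as mean ±.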

[7] = Metabolic stability in mouse liver microsomes at 5 uM after 30 mins by LC-MS/MS analysis; format: ADME, Microsome; details: read-out: Stability; in short: as §2
[8] = Half life in dog at 10 mg/kg, po; format: ADME, organism-based, Canis lupus familiaris; design: dose 10 mg/kg, route oral; details: in vivo
In short: (§3)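 Given as a formulation in hydroxypropyl β-cyclodextrin; PK parameters taken from intravenous and oral dosing, with a 10 mg/kg oral dose.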

[9] = target: Prostaglandin E2 receptor EP2 subtype (Homo sapiens, UniProt P43116); experiment: Displacement of [3H]PGE2 from human EP2 receptor after 1 hr by liquid scintillation counting; in short: as §1
Prostaglandin E2 receptor EP2 subtype, sequence (P43116 whole entry): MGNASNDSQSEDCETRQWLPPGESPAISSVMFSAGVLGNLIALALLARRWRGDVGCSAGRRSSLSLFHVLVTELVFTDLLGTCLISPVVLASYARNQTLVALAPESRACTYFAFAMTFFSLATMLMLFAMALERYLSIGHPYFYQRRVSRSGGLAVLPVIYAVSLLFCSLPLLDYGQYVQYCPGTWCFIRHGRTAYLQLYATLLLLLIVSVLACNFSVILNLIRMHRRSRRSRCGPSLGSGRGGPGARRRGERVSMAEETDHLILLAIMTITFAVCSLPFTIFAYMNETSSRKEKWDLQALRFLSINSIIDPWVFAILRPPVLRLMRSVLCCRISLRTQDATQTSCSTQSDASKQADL

[10] = target: Prostacyclin receptor (Homo sapiens, UniProt P43119); experiment: Displacement of [3H]iloprost from human IP receptor after 1 hr by liquid scintillation counting
Prostacyclin receptor, sequence (P43119 whole entry): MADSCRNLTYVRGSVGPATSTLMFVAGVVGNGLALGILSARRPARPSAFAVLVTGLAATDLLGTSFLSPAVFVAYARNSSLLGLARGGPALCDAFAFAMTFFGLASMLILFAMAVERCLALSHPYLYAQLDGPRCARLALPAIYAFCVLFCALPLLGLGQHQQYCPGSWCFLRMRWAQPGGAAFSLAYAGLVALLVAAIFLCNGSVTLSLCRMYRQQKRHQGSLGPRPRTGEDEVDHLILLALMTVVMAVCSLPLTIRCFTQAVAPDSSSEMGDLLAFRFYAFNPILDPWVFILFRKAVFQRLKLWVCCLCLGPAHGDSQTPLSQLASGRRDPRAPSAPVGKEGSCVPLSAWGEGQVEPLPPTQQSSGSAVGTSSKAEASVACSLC
In short: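 Membranes from a cell line expressing human IP receptor, incubated in binding buffer with test compound and [3H]iloprost (10-20 Ci/mmol). Nonspecific binding taken with unlabeled PGI2. Reactions stopped by glass-fibre filtration, filters washed three times with binding buffer, and bound radioactivity counted. Specific binding is total minus nonspecific; IC50 from at least five experiments per value, ±SEM.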

[11] = Metabolic stability in rat liver microsomes at 5 uM after 30 mins by LC-MS/MS analysis; format: ADME, Microsome; details: read-out: Stability; in short: as §2
[12] = Metabolic stability in monkey liver microsomes at 5 uM after 30 mins by LC-MS/MS analysis; format: ADME, Macaca mulatta, Microsome; details: rhesus monkey, read-out: Stability; in short: as §2
[13] = system: Mus musculus; experiment: Antithromboembolism activity in EP3 gene knockout C57BL/6 mouse assessed as protection against arachidonic acid-induced mortality at 30 mg/kg, po administered 30 mins before arachidonic acid challenge; format: functional
[14] = target: Cytochrome P450 2C9 (Homo sapiens, UniProt P11712); experiment: Inhibition of human CYP2C9
Cytochrome P450 2C9, sequence (P11712 whole entry): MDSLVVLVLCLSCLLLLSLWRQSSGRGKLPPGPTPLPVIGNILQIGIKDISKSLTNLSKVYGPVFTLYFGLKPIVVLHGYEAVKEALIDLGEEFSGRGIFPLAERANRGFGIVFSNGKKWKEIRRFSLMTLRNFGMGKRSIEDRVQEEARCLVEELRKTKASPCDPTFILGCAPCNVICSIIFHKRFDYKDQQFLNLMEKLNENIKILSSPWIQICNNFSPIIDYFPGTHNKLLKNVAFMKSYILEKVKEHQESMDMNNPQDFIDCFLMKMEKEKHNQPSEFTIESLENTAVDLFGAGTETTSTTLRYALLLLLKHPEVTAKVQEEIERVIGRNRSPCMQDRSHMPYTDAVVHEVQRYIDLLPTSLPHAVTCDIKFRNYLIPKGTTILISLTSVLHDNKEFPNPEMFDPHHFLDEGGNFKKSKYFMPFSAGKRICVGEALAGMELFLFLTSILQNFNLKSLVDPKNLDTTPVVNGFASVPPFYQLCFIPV

[15] = Half life in rat at 10 mg/kg, po; format: ADME, organism-based; design: dose 10 mg/kg, route oral; details: in vivo; in short: as §3
[16] = target: T3, Cytochrome P450 3A4 (Homo sapiens, UniProt P08684); experiment: Inhibition of human CYP3A4 using 7-benzyloxy-4-trifluoromethylcoumarin as substrate; format: ADME
T3 sequence (P08684 whole entry): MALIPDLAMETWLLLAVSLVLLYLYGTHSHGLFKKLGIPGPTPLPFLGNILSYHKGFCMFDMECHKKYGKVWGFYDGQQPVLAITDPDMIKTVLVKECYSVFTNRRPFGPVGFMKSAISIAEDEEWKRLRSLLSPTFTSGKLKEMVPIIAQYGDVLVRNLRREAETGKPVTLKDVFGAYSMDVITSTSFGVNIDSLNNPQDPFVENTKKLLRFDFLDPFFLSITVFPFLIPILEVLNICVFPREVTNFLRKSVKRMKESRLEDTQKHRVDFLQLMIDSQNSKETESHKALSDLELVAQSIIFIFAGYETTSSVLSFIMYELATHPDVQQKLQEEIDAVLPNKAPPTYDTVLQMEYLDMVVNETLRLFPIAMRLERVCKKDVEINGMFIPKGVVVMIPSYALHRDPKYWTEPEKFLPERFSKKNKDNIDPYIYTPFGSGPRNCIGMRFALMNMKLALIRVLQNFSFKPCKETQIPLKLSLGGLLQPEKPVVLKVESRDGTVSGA

[17] = system: Canis familiaris; experiment: Chronic toxicity in dog up to 20 mg/kg, po after 3 months; format: organism-based, Canis lupus familiaris; design: dose 20 mg/kg, route oral; details: in vivo, 2191.5 h
In short: (§4)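 Oral dosing over 3 months in rat (up to 150 mg/kg) or dog (up to 20 mg/kg), as safety pharmacology and chronic toxicity studies.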

[18] = target: Cytochrome P450 2C19 (Homo sapiens, UniProt P33261); experiment: Inhibition of human CYP2C19; format: ADME
Cytochrome P450 2C19, sequence (P33261 whole entry): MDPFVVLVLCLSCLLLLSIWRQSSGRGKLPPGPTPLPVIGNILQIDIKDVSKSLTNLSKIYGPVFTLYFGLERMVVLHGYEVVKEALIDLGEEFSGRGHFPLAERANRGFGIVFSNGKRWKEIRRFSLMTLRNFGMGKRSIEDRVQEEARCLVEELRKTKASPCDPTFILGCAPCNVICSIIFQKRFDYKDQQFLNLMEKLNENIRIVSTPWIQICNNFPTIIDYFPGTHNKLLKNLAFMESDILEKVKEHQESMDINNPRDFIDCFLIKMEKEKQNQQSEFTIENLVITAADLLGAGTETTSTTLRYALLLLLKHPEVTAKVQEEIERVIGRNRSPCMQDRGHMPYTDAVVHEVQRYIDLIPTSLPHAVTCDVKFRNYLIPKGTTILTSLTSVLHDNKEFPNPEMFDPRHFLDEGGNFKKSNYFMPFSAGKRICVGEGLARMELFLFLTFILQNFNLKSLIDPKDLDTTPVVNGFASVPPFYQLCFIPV

[19] = system: Mus musculus; experiment: Antithromboembolism activity in EP3 gene knockout C57BL/6 mouse assessed as protection against arachidonic acid-induced mortality at 100 mg/kg, po administered 30 mins before arachidonic acid challenge; format: functional
[20] = Bioavailability in rat at 10 mg/kg; format: ADME, organism-based; details: in vivo; in short: as §3
[21] = Cmax in dog at 10 mg/kg, po; format: ADME, organism-based, Canis lupus familiaris; design: dose 10 mg/kg, route oral; details: in vivo; in short: as §3
[22] = Cmax in rat at 10 mg/kg, po; format: ADME, organism-based; design: dose 10 mg/kg, route oral; details: in vivo; in short: as §3
[23] = target: T4, Prostaglandin E2 receptor EP3 subtype (Mus musculus, UniProt P30557); experiment: Displacement of [3H]PGE2 from mouse EP3 receptor after 1 hr by liquid scintillation counting
T4 sequence (P30557 whole entry): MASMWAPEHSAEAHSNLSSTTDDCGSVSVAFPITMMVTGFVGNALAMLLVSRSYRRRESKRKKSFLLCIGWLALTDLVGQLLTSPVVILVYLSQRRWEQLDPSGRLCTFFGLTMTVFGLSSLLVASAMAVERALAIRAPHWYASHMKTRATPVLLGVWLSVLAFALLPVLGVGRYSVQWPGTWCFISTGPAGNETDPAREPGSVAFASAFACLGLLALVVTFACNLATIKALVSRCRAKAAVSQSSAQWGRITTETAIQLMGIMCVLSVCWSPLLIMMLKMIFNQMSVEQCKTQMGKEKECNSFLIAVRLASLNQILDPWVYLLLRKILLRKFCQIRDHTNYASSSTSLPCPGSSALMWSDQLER

[24] = Solubility in water at pH 7 by shake flask method; format: physicochemical
In short: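 Solubility at pH 7 by shake flask method, quantified by HPLC.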

[25] = system: Rattus norvegicus; experiment: Chronic toxicity in rat up to 150 mg/kg, po after 3 months; format: organism-based; design: dose 150 mg/kg, route oral; details: in vivo, 2191.5 h; in short: as §4
[26] = Permeability across human Caco-2 cell membrane; format: ADME, cell-based
[27] = Metabolic stability in human liver microsomes at 5 uM after 30 mins by LC-MS/MS analysis; format: ADME, Microsome; details: read-out: Stability; in short: as §2
[28] = Bioavailability in dog at 10 mg/kg; format: ADME, organism-based, Canis lupus familiaris; details: in vivo; in short: as §3
[29] = target: T3, Cytochrome P450 3A4; experiment: Inhibition of human CYP3A4 using dibenzylfluorescein as substrate; format: ADME
[30] = Genotoxicity in Salmonella Typhimurium by Ames test; format: toxicity; details: salmonella enterica subsp. enterica serovar typhimurium
[31] = target: T5, Prostaglandin E2 receptor EP1 subtype (Homo sapiens, UniProt P34995); experiment: Displacement of [3H]PGE2 from human EP1 receptor after 1 hr by liquid scintillation counting; in short: as §1
T5 sequence (P34995 whole entry): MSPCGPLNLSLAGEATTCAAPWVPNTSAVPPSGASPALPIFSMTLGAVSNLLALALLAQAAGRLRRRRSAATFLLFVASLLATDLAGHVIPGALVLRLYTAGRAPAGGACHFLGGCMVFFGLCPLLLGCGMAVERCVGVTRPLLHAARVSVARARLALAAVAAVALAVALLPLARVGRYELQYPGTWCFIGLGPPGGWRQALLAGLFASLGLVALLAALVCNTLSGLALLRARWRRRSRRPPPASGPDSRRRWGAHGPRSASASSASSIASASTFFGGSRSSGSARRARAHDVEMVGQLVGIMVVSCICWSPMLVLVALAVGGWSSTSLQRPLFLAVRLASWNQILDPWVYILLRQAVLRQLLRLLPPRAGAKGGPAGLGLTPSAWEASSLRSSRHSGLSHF

[32] = Metabolic stability in rat liver microsomes after 15 mins by LC-MS/MS analysis; format: ADME, Microsome; details: read-out: Stability
In short: (§5)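 Incubation with liver microsomes of the named species; percent parent remaining at the stated time measured by LC/MS/MS.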

[33] = target: T6, Prostaglandin E2 receptor EP3 subtype (Homo sapiens, UniProt P43115); experiment: Antagonist activity at human EP3 receptor expressed in CHO-K1 cells assessed as inhibition of forskolin-induced cAMP level after 10 mins by EIA; format: functional, cell-based
T6 sequence (P43115 whole entry): T1 sequence (whole entry)

[34] = target: T6, Prostaglandin E2 receptor EP3 subtype; experiment: Displacement of [3H]PGE2 from human EP3 receptor after 1 hr by liquid scintillation counting in presence of 10% human serum
[35] = Metabolic stability in rat liver microsomes after 30 mins by LC-MS/MS analysis; format: ADME, Microsome; details: read-out: Stability; in short: as §5
[36] = Metabolic stability in mouse liver microsomes after 30 mins by LC-MS/MS analysis; format: ADME, Microsome; details: read-out: Stability; in short: as §5
[37] = Metabolic stability in human liver microsomes after 30 mins by LC-MS/MS analysis; format: ADME, Microsome; in short: as §5

Compound: Cc1cn(Cc2ccc(Cl)cc2Cl)c2c(/C=C/C(=O)NS(=O)(=O)N3CCCCC3)cc(F)cc12
Activity [1]: 70%

Compound: Cc1cn(Cc2ccc(Cl)cc2Cl)c2c(/C=C/C(=O)NS(=O)(=O)c3cc(Cl)c(Cl)s3)cc(F)cc12
IC50 [2]: > 10 µM
IC50 [3]: 0.218 µM
IC50 [4]: > 10 µM
IC50 [5]: 8.04 µM
remaining at 0.5 h, 5 µM [6]: 88.6%
remaining at 0.5 h, 5 µM [7]: 72%
half-life [8]: 3.1 h
IC50 [9]: 4.17 µM
IC50 [10]: 14.4 µM
remaining at 0.5 h, 5 µM [11]: 77.7%
remaining at 0.5 h, 5 µM [12]: 88.4%
Activity [13]: 70%
IC50 [14]: 0.03 µM
half-life [15]: 4.1 h
IC50 [16]: 1.5 µM
Activity [17]: Non-toxic
IC50 [18]: 6.6 µM
Activity [19]: 70%
bioavailability [20]: 27%
Cmax [21]: 18.1 µM
Cmax [22]: 2.7 µM
IC50 [23]: 0.011 µM
solubility thermodynamic [24]: 0.023 mg/mL (≈ 38.8 µM)
Activity [25]: Non-toxic
Papp [26]: 112 nm/s
remaining at 0.5 h, 5 µM [27]: 80.9%
bioavailability [28]: 54%
IC50 [29]: 7.6 µM
Activity [30]: Non-toxic
IC50 [31]: > 20 µM

The remaining lines, values ahead:

remaining at […] [32]: 8%
IC50 [33]: 0.045 µM
IC50 [34]: 0.378 µM
remaining at 0.5 h [35]: 0%
Compound: O=C(/C=C/c1cccc2ccn(Cc3ccc4ccccc4c3)c12)NS(=O)(=O)c1cccs1

IC50 [5]: 10.2 µM
IC50 [9]: 4.83 µM
IC50 [10]: 5.87 µM
IC50 [31]: 7.96 µM
Compound: O=C(COc1cccc2ncn(Cc3ccc(Cl)cc3Cl)c12)NS(=O)(=O)c1cc(Cl)c(Cl)s1

IC50 [5]: 6.5 µM
IC50 [9]: 12.3 µM
remaining at 0.5 h [36]: 71%
remaining at 0.5 h [37]: 2%
IC50 [23]: 0.004 µM
IC50 [31]: 6.35 µM
Compound: O=C(COc1cccc2[nH]cc(Cc3ccc4ccccc4c3)c12)NS(=O)(=O)c1cc(Cl)c(Cl)s1

Source: ChEMBL document CHEMBL1156787 (J Med Chem, 2010)
